Data published in ChEMBL document CHEMBL2321827, “Allopregnanolone and pregnanolone analogues modified in the C ring: synthesis and activity” (J Med Chem, 2013).

Assays:
Type in all cases: cell-based
Cerebral cortex neuron [1] = experiment: Stimulation of [3H]flunitrazepam binding to GABA type A receptor in mouse primary cortical neurons at 100 uM after 30 mins by liquid scintillation counting analysis relative to allopregnanolone
In short: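 Intact E16 mouse cortical neurons cultured 7–9 days, washed in HEPES pH 7.3, then incubated 30 min at 25 °C with 1.3–2.0 nM [3H]flunitrazepam and 100 μM compound in triplicate. Nonspecific binding was defined with 20 μM diazepam and radioactivity counted by scintillation. Binding increase is given as % of the maximal effect of 60 μM allopregnanolone, mean ± sd, n = 2–4.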

[2] = Stimulation of [3H]flunitrazepam binding to GABA type A receptor in mouse primary cortical neurons after 30 mins by liquid scintillation counting analysis; conditions: cerebral cortex neuron
In short: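 Cortical neurons from E16 mouse embryos, cultured 7–9 days with FUdR/uridine against glia, then washed in HEPES buffer pH 7.3. Intact cells were incubated with 1.3–2.0 nM [3H]flunitrazepam and compound (1 nM–300 μM, ≥6 concentrations, triplicate, final DMSO 100 μM) for 30 min at 25 °C. Nonspecific binding used 20 μM diazepam. EC50 came from a sigmoid fit, mean ± sd, n = 2–4.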

Cerebral cortex neuron [3] = experiment: Stimulation of [3H]flunitrazepam binding to GABA type A receptor in primary cortical neurons relative to allopregnanolone

SMILES | Emax (Cerebral cortex neuron [1]) [%] | EC50 [2] [µM] | Activity (Cerebral cortex neuron [3]) [%]
CC(=O)[C@H]1CC[C@H]2[C@@H]3CC[C@@H]4C[C@H](O)CC[C@]4(C)[C@H]3[C@](O)(C#Cc3ccccc3)C[C@]12C | 116 | 1.2 | 
CC(=O)[C@H]1CC[C@H]2[C@@H]3CC[C@@H]4C[C@H](O)CC[C@]4(C)[C@H]3C(=O)C[C@]12C [RENANOLONE] | 42 | 94 | 
C=C1C[C@]2(C)[C@@H](C(C)=O)CC[C@H]2[C@@H]2CC[C@H]3C[C@H](O)CC[C@]3(C)[C@@H]12 | 102 | 1.2 | 
C#C[C@@]1(O)CC[C@@]2(C)[C@H](CC[C@H]3[C@@H]4CC[C@H](C(C)=O)[C@@]4(C)C[C@@](O)(C#C)[C@@H]32)C1 | 61 | 75 | 
CC(=O)[C@H]1CC[C@H]2[C@@H]3CC[C@H]4C[C@H](O)CC[C@]4(C)[C@H]3[C@@H](C)C[C@]12C | 97 | 8 | 
C=C1C[C@]2(C)[C@@H](C(C)=O)CC[C@H]2[C@@H]2CC[C@@H]3C[C@H](O)CC[C@]3(C)[C@@H]12 | 28 | 37.5 | 
CC(=O)[C@H]1CC[C@H]2[C@@H]3CC[C@@H]4C[C@H](O)CC[C@]4(C)[C@H]3[C@@H](C)C[C@]12C | 71 | 14 | 
CC(=O)N[C@@H]1C[C@H]2[C@@H](CC[C@H]3C[C@H](O)CC[C@@]32C)[C@@H]2CC[C@H](C(C)=O)[C@@]12C | 0 | > 100 | 
CC(=O)[C@H]1CC[C@H]2[C@@H]3CC[C@H]4C[C@H](O)CC[C@]4(C)[C@H]3C=C[C@]12C | 67 | 7.4 | 
CC(=O)[C@H]1CC[C@H]2[C@@H]3CC[C@H]4C[C@H](N)CC[C@]4(C)[C@H]3CC[C@]12C |  |  | 56
CC(=O)[C@H]1CC[C@H]2[C@@H]3CC[C@@H]4C[C@H](O)CC[C@]4(C)[C@H]3[C@H](O)C[C@]12C | 43 | 71 | 
C#C[C@]1(O)C[C@]2(C)[C@@H](C(C)=O)CC[C@H]2[C@@H]2CC[C@H]3C[C@H](O)CC[C@]3(C)[C@H]21 | 87 | 32 | 
CC(=O)[C@H]1CC[C@H]2[C@@H]3CC[C@H]4C[C@H](O)CC[C@]4(C)[C@H]3C[C@H](O)[C@]12C | 60 | 46 | 
CC(=O)[C@H]1CC[C@H]2[C@@H]3CC[C@H]4C[C@H](O)CC[C@]4(C)[C@H]3[C@@H]3O[C@@H]3[C@]12C | 9 | > 300 | 
CC(=O)[C@H]1CC[C@H]2[C@@H]3CC[C@H]4C[C@H](O)CC[C@]4(C)[C@H]3C(=O)C[C@]12C [ALFAXALONE] | 92 | 4.6 | 
CC(=O)[C@H]1CC[C@H]2[C@@H]3CC[C@H]4C[C@H](O)CC[C@]4(C)[C@H]3[C@H](O)C[C@]12C | 28 | > 300 | 
CC(=O)[C@H]1CC[C@H]2[C@@H]3CC[C@H]4C[C@H](O)CC[C@]4(C)[C@H]3[C@@H](O)C[C@]12C | 117 | 32 | 
CC(=O)[C@H]1CC[C@H]2[C@@H]3CC[C@H]4C[C@H](O)CC[C@]4(C)[C@H]3C[C@@H](N)[C@]12C | 0 | > 300 | 
CC(=O)[C@H]1CC[C@H]2[C@@H]3CC[C@@H]4C[C@@](O)(C#Cc5ccccc5)CC[C@]4(C)[C@H]3[C@](O)(C#Cc3ccccc3)C[C@]12C | 0 | > 100 | 
CC(=O)[C@H]1CC[C@H]2[C@@H]3CC[C@@H]4C[C@H](O)CC[C@]4(C)[C@H]3[C@@H](O)C[C@]12C | 25 | > 300 | 
C#C[C@]1(O)C[C@]2(C)[C@@H](C(C)=O)CC[C@H]2[C@@H]2CC[C@@H]3C[C@H](O)CC[C@]3(C)[C@H]21 | 91 | 14 | 
CC(=O)[C@H]1CC[C@H]2[C@@H]3CC[C@H]4C[C@H](O)CC[C@]4(C)[C@H]3[C@H](N)C[C@]12C | 45 | 154 | 
CC(=O)[C@H]1CC[C@H]2[C@@H]3CC[C@H]4C[C@H](O)CC[C@]4(C)[C@H]3C[C@@H](O)[C@]12C | 28 | 173 | 
CC(=O)[C@H]1CC[C@H]2[C@@H]3CC[C@@H]4C[C@H](O)CC[C@]4(C)C3=C(C)C[C@]12C | 97 | 3 | 
CC(=O)[C@H]1CC[C@H]2[C@@H]3CC[C@H]4C[C@H](O)CC[C@]4(C)[C@H]3[C@@H](N)C[C@]12C | 140 | 5.9 | 
